The source made the active and inactive calls. The calls are words filed in the database; no cut-off is given here.
Tests used:
Cortical neurone [1] = test: Cytotoxicity against Sprague-Dawley rat primary cortical neurons assessed as cell morphology at 10 uM after 24 hrs by MAP2 immunostaining; format: cell-based
Outline: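 Cortical neurons from 1-day-old Sprague-Dawley pups, plated on poly-D-lysine at 1 × 10^6 cells/well in DMEM with 10% horse serum, used at 3–4 days in culture. Treated 24 h alongside DMSO control (0.01% or 0.1%). Fixed in 4% paraformaldehyde, blocked with Triton X-100/BSA, MAP-2 (1:50) overnight at 4 °C, rhodamine secondary, imaged by fluorescence microscopy at 40X.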

Cortical neurone [2] = test: Reduction of BACE1 expression in Sprague-Dawley rat primary cortical neurons after 24 hrs by immunoblot analysis; format: functional, cell-based
Outline: (§1)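 Primary cortical neurons (1-day-old Sprague-Dawley pups, 3–4 day cultures) treated 24 h at 0–100 μM or 0–10 μM, with DMSO control. Lysed in RIPA, protein quantified by BCA, equal amounts run on 10% Tris–HCl gels, nitrocellulose transfer. BACE1 and ADAM10 antibodies each 1:1000 overnight at 4 °C, HRP secondary, chemiluminescence. Mature ADAM10 is the ~60 kDa band. Bands normalized to actin; mean ± S.D., n=3, Student's t-test.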

Cortical neurone [3] = test: Induction of ADAM10 activation in Sprague-Dawley rat primary cortical neurons after 24 hrs by immunoblot analysis; format: functional, cell-based; outline: as §1
Cortical neurone [4] = test: Induction of matured ADAM10 level in Sprague-Dawley rat primary cortical neurons after 24 hrs by immunoblot analysis; format: functional, cell-based; outline: as §1
Cortical neurone [5] = test: Induction of IDE levels in Sprague-Dawley rat primary cortical neurons at 5 to 100 uM after 24 hrs by immunoblot analysis; format: functional, cell-based; settings: 1 to 10 uM, in the assay text read “1 to 10 uM” for “5 to 100 uM”
Outline: (§2)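 Cortical neurons from neonatal Sprague-Dawley rats treated 24 h at 0, 5, 20, 100 μM or 0, 1, 5, 10 μM, with DMSO control. Lysates were immunoblotted on 10% Tris–HCl gels with IDE or NEP antibody (1:1000, 4 °C overnight), nitrocellulose transfer, HRP detection. Intensities normalized to actin; mean ± S.D. of three independent experiments, Student's t-test.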

Cortical neurone [6] = test: Induction of NEP levels in Sprague-Dawley rat primary cortical neurons at 5 uM after 24 hrs by immunoblot analysis; format: functional, cell-based; outline: as §2
Cortical neurone [7] = test: Cytotoxicity against Sprague-Dawley rat primary cortical neurons assessed as cell death at 100 uM after 24 hrs by MAP2 immunostaining; format: cell-based
Outline: (§3)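 Neurons from 1-day-old pups were plated at 1 × 10^6 cells/well on poly-D-lysine in DMEM with 10% horse serum, 25 mM glucose, 10 mM HEPES, 2 mM glutamine and antibiotics. Day 3–4 cultures were treated 24 h (vehicle 0.1% DMSO), fixed in 4% paraformaldehyde, blocked (0.1% Triton X-100, 1% BSA), stained with MAP-2 1:50 overnight at 4 °C plus rhodamine secondary, and imaged by fluorescence microscopy (40X).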

Cortical neurone [8] = test: Cytotoxicity against Sprague-Dawley rat primary cortical neurons assessed as cell morphology at 100 uM after 24 hrs by MAP2 immunostaining; format: cell-based; outline: as §3
Cortical neurone [9] = test: Induction of IDE levels in Sprague-Dawley rat primary cortical neurons after 24 hrs by immunoblot analysis; format: functional, cell-based; outline: as §2
Cortical neurone [10] = test: Induction of IDE levels in Sprague-Dawley rat Alzheimer's disease model primary cortical neurons after 24 hrs by immunoblot analysis; format: functional, cell-based
[11] = system: ADAM10 (alpha-secretase) (Rattus norvegicus); test: Increase in alpha-secretase activity in Sprague-Dawley rat primary cortical neurons assessed as increase in C83 level by immunoblot analysis; settings: Cerebral cortex neuron
[12] = system: ADAM10 (alpha-secretase) (Rattus norvegicus); test: Increase in alpha-secretase activity in Sprague-Dawley rat primary cortical neurons assessed as increase in sAPPalpha level by immunoblot analysis; settings: Cerebral cortex neuron

Compound	Activity (Cortical neurone [1])	Activity (Cortical neurone [2])	Activity (Cortical neurone [3])	Activity (Cortical neurone [4])	Activity (Cortical neurone [5])	Activity (Cortical neurone [6])	Activity (Cortical neurone [7])	Activity (Cortical neurone [8])	Activity (Cortical neurone [9])	Activity (Cortical neurone [10])	Activity [11]	Activity [12]
C[C@H]1[C@H](C)CC[C@]2(C(=O)O)CC[C@]3(C)C(=CC[C@@H]4[C@@]5(C)C[C@@H](O)[C@H](O)[C@@](C)(CO)[C@@H]5CC[C@]43C)[C@H]12 [ASIATIC ACID]	Non-toxic	Dose-dependent effect	Dose-dependent effect	Dose-dependent effect	inactive	Active						
CC1=C(C)C(=O)O[C@@H]([C@](C)(O)[C@H]2CC[C@H]3[C@@H]4[C@@H]5O[C@@H]5[C@@]5(O)CC=CC(=O)[C@]5(C)[C@H]4CC[C@]23C)C1 [WITHANOLIDE A]		Dose-dependent effect	Dose-dependent effect	Dose-dependent effect			Non-toxic	Non-toxic	Dose-dependent effect	Active	Active	Active

— ChEMBL document CHEMBL1177742, “Withanolide A and asiatic acid modulate multiple targets associated with amyloid-beta precursor protein processing and amyloid-beta protein clearance” (J Nat Prod, 2010)
